Only a selection was taken, and hits are over-represented in it overall.
Xi reactivation: reactivates the inactive X chromosome in mouse fibroblasts. actives 0.055% (n = 360,000). XiGFP mouse fibroblasts, % GFP-positive cells imaging, 3 d; cells co-treated with 5-aza-dC sensitizer; scaled so ellipticine positive control = 100%. activation, % at 7.58 µM;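 active = mean normalized replicate activation at least 10% and every replicate at or above 10%; inconclusive = only one of the two criteria met; inactive = mean below 10% and not all replicates reach 10%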;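 note: 0% = median of on-plate neutral control wells and 100% = ellipticine 6 µM median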
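Material: SV40-immortalized XiGFP fibroblast cells, line 68-5-11 | Buffer or medium: DMEM containing 5-aza-dC | Dosing: One concentration, pinned | Times: 3 d treatment, 15 min room-temperature fixation | Controls: Ellipticine 6 µM positive control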
E-sel inducer: E-selectin induction on HUVECs; P16581; AID 686992; activation, % at 7.58 µM; actives 0.37% (n = 260,000); HUVEC E-selectin immunofluorescence imaging; normalized: neutral wells 0, TNF-alpha wells 100;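 active = mean E-selectin-positive cell signal at least 10% of the positive control, reached in at least 60% of replicates, without over 20% cell loss; inconclusive = no rule given, readout overlaps actives, possibly toxicity-flagged; inactive = the rest, including those meeting only one limit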
Target sequence (P16581 whole entry, looked up): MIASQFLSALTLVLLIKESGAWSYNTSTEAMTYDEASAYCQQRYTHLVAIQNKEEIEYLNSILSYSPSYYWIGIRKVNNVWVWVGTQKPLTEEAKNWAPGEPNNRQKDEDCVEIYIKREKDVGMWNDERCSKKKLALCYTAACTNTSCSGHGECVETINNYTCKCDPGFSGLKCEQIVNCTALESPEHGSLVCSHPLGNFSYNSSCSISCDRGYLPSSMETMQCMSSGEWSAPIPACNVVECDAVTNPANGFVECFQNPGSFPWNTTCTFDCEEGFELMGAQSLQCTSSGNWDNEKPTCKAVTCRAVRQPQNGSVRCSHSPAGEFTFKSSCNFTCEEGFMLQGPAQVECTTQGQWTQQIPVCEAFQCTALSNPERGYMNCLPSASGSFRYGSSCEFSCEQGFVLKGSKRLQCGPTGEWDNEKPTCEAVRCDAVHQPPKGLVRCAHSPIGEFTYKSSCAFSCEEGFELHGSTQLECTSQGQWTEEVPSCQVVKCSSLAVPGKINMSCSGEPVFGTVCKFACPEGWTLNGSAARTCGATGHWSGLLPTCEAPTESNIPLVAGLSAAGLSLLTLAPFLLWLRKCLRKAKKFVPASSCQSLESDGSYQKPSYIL
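Assay system: HUVEC primary endothelial cells. Input: 3,000 HUVEC seeded per well. Doses: one compound dose added by pin transfer. Read-out basis: % PE-positive cells. Benchmarks: TNF-alpha high, DMSO low. Detection: immunofluorescence imaging. Buffer or medium: EGM-2, gelatin.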
* = called active by the depositor; ? = inconclusive; nt = no result shown.

SMILES	Xi reactivation	E-sel inducer
CC(=O)N1CC23C=CC(CC2CC12CCCCCC2)O3 (stereo not given)	0	35*
CNC[C@@H]1Oc2ccc(NC(C)=O)cc2C(=O)N(C)C[C@@H]1C	0	nt
CSc1nc2c(cnn2-c2ccc(C)c(C)c2)c(=O)[nH]1	0	48*
CCC(=O)N1CC2(CN[C@H](CO)c3c2c2ccc(OC)cc2n3C)C1	0	nt
C[C@H]1CN([C@@H](C)CO)C(=O)c2cccc(NC(=O)c3ccc(-c4nccs4)cc3)c2O[C@@H]1CN(C)C(=O)NC1CCCCC1	-1	-4
C[C@H]1CN([C@@H](C)CO)C(=O)c2cc(NS(=O)(=O)c3cccs3)ccc2O[C@@H]1CN(C)C(=O)Nc1ccc2c(c1)OCO2	-1	1
O=C1N[C@@H](Cc2ccccc2)COCc2cnnn2CC[C@@H]1Cc1cccc(F)c1	0	nt
CCc1cccc(C)c1NC(=O)CCCN1C(=O)NC(C)(C)C1=O	0	27*
CC(C)C#Cc1ccc([C@H]2[C@H]3CN(C(=O)Cc4cccnc4)CC(=O)N3[C@H]2CO)cc1	1	nt
CN(C)N=Nc1ccc(S(=O)(=O)NC(Cc2ccccc2)C(=O)O)cc1 (stereo not given)	0	0
C[C@H]1CN([C@@H](C)CO)C(=O)c2cccc(NC(=O)NC3CCCCC3)c2O[C@@H]1CN(C)C(=O)Nc1ccc(F)cc1	0	0
C[C@H](CO)N1C[C@H](C)[C@@H](CN(C)S(C)(=O)=O)Oc2ccc(NC(=O)c3ccncc3)cc2CC1=O	0	2
CNC[C@@H]1Oc2cc(-c3ccccc3F)ccc2S(=O)(=O)N([C@@H](C)CO)C[C@@H]1C	1	0
C[C@@H]1CN([C@H](C)CO)C(=O)c2cc(NC(=O)NC3CCCCC3)ccc2O[C@@H]1CN(C)Cc1ccc(C(=O)Nc2ccccc2N)cc1	1	2
COCCCn1c(=O)/c(=C\c2ccccc2OC(F)F)s/c1=C(/C#N)C(N)=O	0	38*
CN(C)C(=O)c1cccc(-c2ccc(C3[C@@H]4CN(Cc5nccs5)C[C@H]3N4)cc2)c1 (stereo not given in full)	0	0
O=C(COC(=O)CCc1nc2ccccc2c(=O)[nH]1)NC(c1ccccc1)c1ccccc1	0	-1
CO[C@H]1CN(C)C(=O)c2ccc(NC(C)=O)cc2OC[C@@H](C)N(C(=O)c2ccc(F)cc2)C[C@@H]1C	0	0
CCN(CC)CCNC(=O)c1cc2c(=O)n(CC)c3ccccc3c2s1	0	63*
N#CC1=CN(Cc2ccccc2)C=C(/C=N/Nc2ccccc2)C1	0	-1
Oc1c(Cl)cc(Cl)cc1/C=N/Nc1ncc(Br)cn1	0	13
C/C=C/c1cnc2c(c1)C(=O)N([C@@H](C)CO)C[C@@H](C)[C@@H](CN(C)Cc1ccccc1)O2	-1	0
C[C@H](CO)N1C[C@H](C)[C@@H](CN(C)CC2CC2)Oc2c(NC(=O)CCC(F)(F)F)cccc2C1=O	0	nt
O=C(C[C@H]1C[C@@H]2c3cc(NC(=O)Nc4ccc(F)cc4)ccc3O[C@@H]2[C@@H](CO)O1)NC1CCCC1	0	nt
CC(=O)N(C1=C(Cl)C(=O)c2ccccc2C1=O)C1CCCCC1	4	36*
SMILES	Xi reactivation	E-sel inducer
Cc1ccc(C)c(S(=O)(=O)N2CCCCC2CCNC(=O)C(=O)NCc2ccccn2)c1 (stereo not given)	0	-1
O=C(CN1CCOCC1)NCC[C@H]1CC[C@@H](NC(=O)Cc2ccccn2)[C@@H](CO)O1	0	0
C[C@@H]1CCCCO[C@H](CN(C)Cc2ccc(Cl)c(Cl)c2)[C@H](C)CN([C@@H](C)CO)C(=O)c2cc(NS(C)(=O)=O)ccc2O1	0	0
CC(=O)NC(Cc1c[nH]c2ccccc12)C(=O)NCCc1ccccn1 (stereo not given)	0	46*
CCC(=O)N1CC2(C1)CN(C(=O)Cc1ccccc1)[C@@H](CO)c1c2c2ccc(OC)cc2n1C	0	0
C[C@@H]1CN([C@@H](C)CO)C(=O)c2cccc(NC(=O)c3ccc(-c4nccs4)cc3)c2O[C@@H]1CN(C)C(=O)NC1CCCCC1	-1	4
COc1ccc(NC(=O)N2CCC3(CC2)CN(CC2CC2)[C@@H](CO)c2c3c3ccc(OC)cc3n2C)cc1	0	nt
C[C@H](CO)N1C[C@H](C)[C@H](CN(C)C(=O)NC2CCCC2)Oc2ncc(C3=CCCCC3)cc2C1=O	-1	0
C=CCn1c(SCC(=O)N(CC)C2CCS(=O)(=O)C2)nc2sc3c(c2c1=O)CCC3 (stereo not given)	137*	1
O=C(NCC[C@@H]1CC[C@@H](NS(=O)(=O)Cc2ccccc2)[C@H](CO)O1)C1CCC1	0	0
C[C@H](CO)N1C[C@H](C)[C@@H](CN(C)Cc2ccc3c(c2)OCO3)Oc2c(NS(=O)(=O)c3cn(C)cn3)cccc2C1=O	-1	1
O=C(Cc1ccncc1)Nc1ccc2c(c1)[C@H]1C[C@@H](CC(=O)N3CCCCC3)O[C@H](CO)[C@H]1O2	0	nt
COc1ccc(CN(C)Cc2nc(Cc3ccccc3Cl)no2)cc1OC	33*	0
CC(NC(=O)COC(=O)CCc1nc2ccccc2c(=O)[nH]1)c1ccccc1 (stereo not given)	0	49*
O=C(C[C@@H]1CC[C@H](NC(=O)CC2CC2)[C@H](CO)O1)NCc1ccccc1	0	0
C[C@H]1CN([C@@H](C)CO)C(=O)Cc2cc(NC(=O)CCN3CCOCC3)ccc2O[C@H]1CN(C)S(C)(=O)=O	0	-3
C[C@@H]1CN([C@@H](C)CO)C(=O)c2cc(NC(=O)Cn3cnnn3)ccc2O[C@H]1CN(C)Cc1ccc(Oc2ccccc2)cc1	0	48*
CCc1cccc2cc3c(N)c(C(=O)Nc4ccc(S(=O)(=O)N5CCCC5)cc4)sc3nc12	89*	-1
COc1ccc(NC(=O)NC2(C(=O)N3CCN4CCCC4C3)CCCCC2)cc1 (stereo not given)	0	0
O=C(C[C@H]1CC[C@H](NS(=O)(=O)c2ccccc2)[C@@H](CO)O1)NCc1ccncn1	0	-2
CC(C)C[C@H]1COCc2cn(nn2)CC[C@@H](Cc2cccc(Cl)c2)C(=O)N1	0	nt
COc1cccc(C#Cc2cnc3c(c2)C(=O)N([C@@H](C)CO)C[C@@H](C)[C@H](CN(C)C(=O)C2CC2)O3)c1	0	2
C[C@@H]1CN([C@H](C)CO)S(=O)(=O)c2ccc(-c3ccncc3)cc2O[C@H]1CN(C)C(=O)C1CCC1	0	1
